What was measured:
[1] = target: Dopamine receptor D2 and D3 (Rattus norvegicus, UniProt P19020+P61169); test: In vitro binding affinity for D2/D3 receptors in rat striatal homogenates by [125I]NCQ298 displacement.
[2] = target: T1, Sodium-dependent dopamine transporter (Rattus norvegicus, UniProt P23977); test: Binding affinity for dopamine transporter was determined in rat striatal membrane; format: cell membranes, Striatum
[3] = target: T2, Sodium-dependent serotonin transporter (Rattus norvegicus, UniProt P31652); test: Binding affinity for serotonin transporter was determined in rat cortical membrane; format: cell membranes
T2 sequence (P31652 whole entry): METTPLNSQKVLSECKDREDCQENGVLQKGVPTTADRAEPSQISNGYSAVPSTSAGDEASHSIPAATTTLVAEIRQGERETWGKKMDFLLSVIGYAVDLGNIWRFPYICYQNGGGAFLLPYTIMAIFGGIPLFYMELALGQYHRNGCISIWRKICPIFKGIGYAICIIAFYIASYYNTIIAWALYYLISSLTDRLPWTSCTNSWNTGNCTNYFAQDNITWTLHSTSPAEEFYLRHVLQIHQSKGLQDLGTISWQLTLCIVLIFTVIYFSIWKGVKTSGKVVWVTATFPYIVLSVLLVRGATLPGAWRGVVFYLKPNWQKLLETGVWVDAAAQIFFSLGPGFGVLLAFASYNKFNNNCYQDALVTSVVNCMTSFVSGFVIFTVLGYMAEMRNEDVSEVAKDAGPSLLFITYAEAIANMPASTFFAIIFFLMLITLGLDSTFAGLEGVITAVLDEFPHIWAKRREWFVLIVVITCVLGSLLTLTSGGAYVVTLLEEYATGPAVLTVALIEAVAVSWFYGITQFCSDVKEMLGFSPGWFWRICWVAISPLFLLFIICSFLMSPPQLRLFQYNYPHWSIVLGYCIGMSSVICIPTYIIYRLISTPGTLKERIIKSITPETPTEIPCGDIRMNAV

Sigma 2 receptor [4] = test: Sigma 2 binding assay was done rat liver membrane, by labeling the binding site with [3H]-DTG (DuPont-NEN) in the presence of […]-pentazocine (100 nM)
Procedure, shortened: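 P2 membranes from male Sprague-Dawley rat liver (35 µg protein) with 3 nM [3H]DTG plus 100 nM unlabelled (+)-pentazocine to mask σ1, 50 mM Tris-HCl pH 8.0, 120 min, 25 °C; GF/B filtration; nonspecific with 5 µM DTG. IC50 in triplicate from 5-10 concentrations, Ki via Cheng-Prusoff (Kd 17.9 nM), mean ± SEM.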

Sigma 2 receptor [5] = test: Sigma 2 binding assay was done rat liver membrane, by labeling the binding site with [3H]DTG (DuPont-NEN) in the presence of […]-pentazocine (100 nM)
[6] = target: T2, Sodium-dependent serotonin transporter; test: Binding affinity for serotonin transporter was determined in rat cortical membrane.; format: cell membranes
[7] = target: T1, Sodium-dependent dopamine transporter; test: Binding affinity for dopamine transporter was determined in rat striatal membrane.; format: cell membranes

T1 sequence (P23977 whole entry): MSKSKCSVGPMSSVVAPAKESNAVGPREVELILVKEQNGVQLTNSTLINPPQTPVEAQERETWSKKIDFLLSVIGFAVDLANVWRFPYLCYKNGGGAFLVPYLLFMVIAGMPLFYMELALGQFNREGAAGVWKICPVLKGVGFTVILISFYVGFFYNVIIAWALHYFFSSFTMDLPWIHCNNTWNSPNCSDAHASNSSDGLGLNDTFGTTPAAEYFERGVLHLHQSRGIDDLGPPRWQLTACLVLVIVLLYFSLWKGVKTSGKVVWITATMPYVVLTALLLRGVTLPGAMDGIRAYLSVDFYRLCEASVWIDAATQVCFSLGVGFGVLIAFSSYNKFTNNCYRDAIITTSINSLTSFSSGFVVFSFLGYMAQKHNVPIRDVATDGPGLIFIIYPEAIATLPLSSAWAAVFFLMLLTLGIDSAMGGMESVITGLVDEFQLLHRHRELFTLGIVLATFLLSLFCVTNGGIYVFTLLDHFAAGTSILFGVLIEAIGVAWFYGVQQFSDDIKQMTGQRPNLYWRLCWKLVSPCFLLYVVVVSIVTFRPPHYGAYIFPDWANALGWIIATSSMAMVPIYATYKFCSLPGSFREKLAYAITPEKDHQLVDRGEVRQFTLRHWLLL

Which results are given for `O[C@H]1Cc2ccccc2C[C@@H]1N1C2CCC1CC(c1ccccc1)C2` (stereo partly specified)?
Ki [1]: 3385 nM; Ki [2]: 1070 nM; Ki [3]: 1680 nM

Which Ki [1] does the source give for `O[C@@H](CN1CCC2(CCc3ccccc32)CC1)c1cccc(Br)c1` here?
Its Ki is > 1000 nM.

And the Ki (Sigma 2 receptor [4])?
The Ki was 12.7 nM.

How did the Ki [1] turn out when `CN1CC2(CCN(C[C@H](O)c3cccc(Br)c3)CC2)c2ccccc21` was run?
The Ki was > 1000 nM.

What about the Ki (Sigma 2 receptor [5]) of the same molecule?
The Ki was 99.2 nM.

For `CN1CC2(CCN([C@@H]3CN(Cc4ccc(F)cc4)CC[C@H]3O)CC2)c2ccccc21`, which Ki [1] is on record?
Its Ki is > 1000 nM.

With `OC(CN1C2CCC1CC(c1ccccc1)C2)c1ccccc1` (stereo unspecified) as the molecule, how does the Ki [2] read?
Its Ki is 41.5 nM.

And the Ki (Sigma 2 receptor [4])?
The Ki was 32.7 nM.

For `O[C@H]1CCN(Cc2cccc(I)c2)C[C@@H]1N1C2CCC1CC(c1ccccc1)C2` (stereo partly specified), which Ki [1] is on record?
The Ki was 1967 nM.

And the Ki [6]?
The Ki was 4430 nM.

And the Ki [7]?
The Ki was 1070 nM.

What about the Ki (Sigma 2 receptor [4]) of the same molecule?
The Ki was 275 nM.

With `OC(CN1C2CCC1CC(c1ccccc1)C2)c1ccc(Cl)c(Cl)c1` (stereo unspecified) as the molecule, how does the Ki [7] read?
The Ki was 23.6 nM.

And the Ki (Sigma 2 receptor [4])?
Its Ki is 18.8 nM.

`CN1CC2(CCN([C@@H]3CCCC[C@H]3O)CC2)c2ccccc21` was tested. Which Ki [1] did it give?
Its Ki is > 1000 nM.

What about the Ki (Sigma 2 receptor [4]) of the same molecule?
The Ki was 357 nM.

`OC(CN1C2CCC1CC(c1ccccc1)C2)c1cccc(Br)c1` (stereo unspecified) was tested. Which Ki [1] did it give?
Its Ki is 2658 nM.

What about the Ki [6] of the same molecule?
Its Ki is 27 nM.

And the Ki [7]?
Its Ki is 23.6 nM.

And the Ki (Sigma 2 receptor [4])?
Its Ki is 9.87 nM.

Which Ki [1] does the source give for `O[C@H]1CCN(Cc2ccc(F)cc2)C[C@@H]1N1C2CCC1CC(c1ccccc1)C2` (stereo partly specified) here?
Its Ki is 8795 nM.

What about the Ki [6] of the same molecule?
The Ki was 9200 nM.

And the Ki [7]?
The Ki was 4180 nM.

What about the Ki (Sigma 2 receptor [4]) of the same molecule?
The Ki was 260 nM.

For `OC(CCCN1C2CCC1CC(c1ccccc1)C2)c1ccc(F)cc1` (stereo unspecified), which Ki [2] is on record?
The Ki was 464 nM.

For `O[C@@H]1CCN(Cc2cccc(I)c2)C[C@H]1N1CCC2(CCc3ccccc32)CC1`, which Ki [1] is on record?
The Ki was > 1000 nM.

What about the Ki (Sigma 2 receptor [5]) of the same molecule?
Its Ki is 224 nM.

For `O[C@@H]1CCCC[C@H]1N1CCC2(CCc3ccccc32)CC1`, which Ki [1] is on record?
The Ki was > 1000 nM.

What about the Ki (Sigma 2 receptor [5]) of the same molecule?
The Ki was 30 nM.

Which results are given for `OC(CN1C2CCC1CC(c1ccccc1)C2)c1ccccc1Br` (stereo unspecified)?
Ki [7]: 67.2 nM; Ki (Sigma 2 receptor [4]): 7.71 nM

Which Ki [1] does the source give for `CN1CC2(CCN(C[C@H](O)Cc3ccc(Br)cc3)CC2)c2ccccc21` here?
The Ki was > 1000 nM.

What about the Ki (Sigma 2 receptor [5]) of the same molecule?
Its Ki is 22.9 nM.

What does the source list for `O[C@H]1CCCC[C@@H]1N1C2CCC1CC(c1ccccc1)C2` (stereo partly specified)?
Ki [1]: > 38000 nM; Ki [2]: 2810 nM; Ki (Sigma 2 receptor [4]): 118 nM; Ki [3]: 3420 nM

`OC(CN1C2CCC1CC(c1ccccc1)C2)c1c(Cl)cccc1Cl` (stereo unspecified) was tested. Which Ki [7] did it give?
The Ki was 42 nM.

And the Ki (Sigma 2 receptor [4])?
The Ki was 15.9 nM.

Which Ki [1] does the source give for `OC(CN1C2CCC1CC(c1ccccc1)C2)c1ccc(Br)cc1` (stereo unspecified) here?
Its Ki is 5092 nM.

And the Ki [6]?
The Ki was 30.1 nM.

What about the Ki [7] of the same molecule?
The Ki was 73.8 nM.

What about the Ki (Sigma 2 receptor [4]) of the same molecule?
Its Ki is 11.3 nM.

For `CN1CC2(CCN([C@@H]3Cc4ccccc4C[C@H]3O)CC2)c2ccccc21`, which Ki [1] is on record?
The Ki was > 1000 nM.

For `O=C(CN1C2CCC1CC(c1ccccc1)C2)c1ccc(F)cc1` (stereo unspecified), which Ki [7] is on record?
Its Ki is 222 nM.

And the Ki (Sigma 2 receptor [4])?
The Ki was 73.3 nM.

For `OC(Cc1ccc(Br)cc1)CN1C2CCC1CC(c1ccccc1)C2` (stereo unspecified), which Ki [1] is on record?
Its Ki is 1490 nM.

And the Ki [2]?
Its Ki is 306 nM.

What about the Ki (Sigma 2 receptor [4]) of the same molecule?
Its Ki is 4.95 nM.

What about the Ki [3] of the same molecule?
Its Ki is 234 nM.

Which results are given for `O[C@H](Cc1ccc(Br)cc1)CN1CCC2(CCc3ccccc32)CC1`?
Ki [1]: > 1000 nM; Ki (Sigma 2 receptor [5]): 8.8 nM

For `CN1CC2(CCN([C@@H]3CN(Cc4cccc(I)c4)CC[C@H]3O)CC2)c2ccccc21`, which Ki [1] is on record?
The Ki was > 1000 nM.

What about the Ki (Sigma 2 receptor [5]) of the same molecule?
The Ki was 139 nM.

For `O=C(CCCN1C2CCC1CC(c1ccccc1)C2)c1ccc(F)cc1` (stereo unspecified), which Ki [1] is on record?
The Ki was 16.3 nM.

What about the Ki [6] of the same molecule?
The Ki was 88.6 nM.

And the Ki [7]?
Its Ki is 129 nM.

And the Ki (Sigma 2 receptor [4])?
The Ki was 15.4 nM.

How did the Ki (Sigma 2 receptor [5]) turn out when `O=C(CCCN1CCC2(CCc3ccccc32)CC1)c1ccc(F)cc1` was run?
Its Ki is 3.3 nM.

Which Ki [1] does the source give for `CN1CC2(CCN(CCCC(=O)c3ccc(F)cc3)CC2)c2ccccc21` here?
Its Ki is 56.5 nM.

And the Ki (Sigma 2 receptor [4])?
Its Ki is 60.8 nM.

Which results are given for `O[C@@H]1CCN(Cc2ccc(F)cc2)C[C@H]1N1CCC2(CCc3ccccc32)CC1`?
Ki [1]: > 1000 nM; Ki (Sigma 2 receptor [5]): 67 nM

`O[C@@H]1Cc2ccccc2C[C@H]1N1CCC2(CCc3ccccc32)CC1` was tested. Which Ki [1] did it give?
Its Ki is > 1000 nM.
